# NR2E3 ag-1 – agonists of human NR2E3 nuclear receptor; Q9Y5X4; CHO-S Gal4-NCOR/VP16-NR2E3 two-hybrid, luciferase; inhibition of corepressor binding, % at 3.98 µM; 0.35% of 360,000 active; AID 602229;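 active = inhibition above the mean of all tested compounds plus 3 SD, cut at about 70% in these data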;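 note: 0% = DMSO with NR2E3 transfected cells and 100% = cells lacking NR2E3 construct; higher means lower luciferase signal from less NR2E3 corepressor binding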
# Target sequence (Q9Y5X4 whole entry, looked up, the tested form may be a part): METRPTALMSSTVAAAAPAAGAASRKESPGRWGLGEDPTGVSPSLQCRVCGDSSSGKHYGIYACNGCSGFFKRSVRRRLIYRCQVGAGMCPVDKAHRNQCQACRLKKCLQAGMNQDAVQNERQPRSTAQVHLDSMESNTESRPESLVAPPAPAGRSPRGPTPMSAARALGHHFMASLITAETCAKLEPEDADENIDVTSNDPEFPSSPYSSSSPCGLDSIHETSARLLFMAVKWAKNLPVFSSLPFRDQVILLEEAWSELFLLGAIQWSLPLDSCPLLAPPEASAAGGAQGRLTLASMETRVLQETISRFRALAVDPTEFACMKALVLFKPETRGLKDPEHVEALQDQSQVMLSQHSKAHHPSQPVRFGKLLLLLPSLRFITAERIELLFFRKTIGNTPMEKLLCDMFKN
# PG9 Ab binder – binds the HIV-1 gp120 antibody PG9; TR-FRET gp120-PG9 antibody binding; inhibition, % at 6.7 µM; 0.43% of 360,000 active; in the data active = inhibition above about 8.5%
# Rev-erbA mod – Rev-erb alpha (human) modulation | Rev-erbα–FITC-DNA binding, fluorescence polarization, 90 min | 0.79% of 370,000 active | P20393 | activity, % at 10 µM;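 active = activity above about 14%, limit read from the data; passing the limit was not always enough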;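 note: 0% = DMSO wells with 35 nM protein and 100% = DMSO wells with 750 nM protein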
# NR2E3 ag-2 – agonists of human nuclear receptor NR2E3. Q9Y5X4. GST-NR2E3/biotin-RetCOR TR-FRET, 1536-well. inhibition of corepressor binding, % at 4.78 µM. 0.12% of 320,000 active;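 active = percent inhibition above the cutoff of mean plus 3 SD of all tested compounds, set per screening campaign, cut at about 20% in these data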;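 note: 0% = DMSO wells and 100% = biotin wells as full block of FRET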
#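 system = GST-tagged NR2E3 plus biotinylated RetCOR corepressor | input = 1.35 nM GST-NR2E3 | also added = 7 nM biotin-RetCOR | schedule = 5 h incubation at 4 °C | measured by = TR-FRET with europium anti-GST and streptavidin-D2, 340 nm excitation | read-out = percent loss of FRET ratio relative to control wells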
# NR2E3 ag conf – NR2E3 agonism confirmed in two-hybrid assay | shares compounds with NR2E3 ag-1 | CHO-S mammalian two-hybrid NR2E3-NCOR, luciferase luminescence | inhibition, % at 3.98 µM | 51% of 2,300 active | AID 624378;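 active = average inhibition above a cutoff equal to the mean inhibition of all tested compounds plus one SD, cut at about 70% in these data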;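 note: 0% = DMSO in NR2E3 cells and 100% = DMSO in cells lacking NR2E3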
# VP16 counter – counter-screen for NR2E3 agonists: GAL4-VP16 reporter inhibitors; shares compounds with NR2E3 ag-1; CHO-S GAL4-VP16 luciferase reporter, luminescence; 29% of 2,300 active; AID 624379; inhibition, % at 3.98 µM;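 active = mean inhibition above a cutoff equal to the average over all tested compounds plus one standard deviation, cut at about 70% in these data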;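 note: luciferase from a UAS reporter driven by GAL4-VP16 transactivation; 0% = DMSO with VP16-transfected cells and 100% = DMSO with cells lacking VP16; higher means less reporter light so more repression of VP16 activity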
# Active calls of the source: *; x = no result given. Most compounds without a hit are left out; they make up all but 1.4% or so of the library.
SMILES,NR2E3 ag-1,PG9 Ab binder,Rev-erbA mod,NR2E3 ag-2,NR2E3 ag conf,VP16 counter
COc1ccc(-c2csc(NC(=O)C3CCN(c4ncnc5sc(C)c(C)c45)CC3)n2)cc1OC,78*,-1,0,-3,74*,79*
CC(=O)c1ccc(NC(=O)COc2ccccc2C(=O)Nc2ccccc2)cc1,-12,-3,-2,-2,x,x
CN(C)C(=S)N=c1ssc(=S)n1Cc1ccccc1,90*,0,4,x,-24,-56
COCCCN1C(=O)C(CC(=O)NCC2CCCCC2)CC(C(=O)N(C(C)C)C(C)C)=C1C (stereo not drawn),-11,-1,-4,x,x,x
CC1(C)Cc2c(C#N)c(SCc3ccccc3)nc(N3CCOCC3)c2CO1,2,0,4,0,x,x
c1ccc(CC2CCN(c3ncnc4sccc34)CC2)cc1,80*,0,0,x,97*,83*
Cc1ccc(NC(=O)CCNC(=O)c2ccccc2Cl)cc1S(=O)(=O)N1CCCCCC1,5,3,4,0,x,x
C[C@H]1COc2cc(N3CCCC3)ccc2S(=O)(=O)N1C,x,x,-1,x,x,x
CN(CC(=O)Nc1cccc(F)c1)C(=O)c1cccc(S(=O)(=O)N2CCN(Cc3ccccc3)CC2)c1,22,-1,-9,x,x,x
Nc1cc(S(=O)(=O)N2CCCCC2)ccc1N1CCOCC1,12,-1,-5,0,x,x
OC[C@@H]1CN(Cc2ccc(F)cc2)C[C@H](n2cnc3c(Nc4ccccc4)ncnc32)O1,-50,-1,-1,x,x,x
O=c1oc2ccccc2c(Nc2cccc3ccccc23)c1[N+](=O)[O-],50,-2,-1,-4,66,30
O=C(NCc1ccc2c(c1)OCO2)OCc1ccccc1,x,-2,0,x,x,x
CCCCOCCCNC(=O)C[C@H]1C[C@@]2(C(=O)OC)C(=C[C@H](C(C)(C)C)O[C@@H]2C)N(Cc2cccc3ccccc23)C1=O,x,x,5,x,x,x
CC(Oc1ccc(Br)cc1)C(=O)Nc1nc(-c2ccccn2)cs1 (stereo not drawn),76*,-1,-3,-3,19,13
Clc1ccccc1-c1cnc2sc(NCc3ccc4c(c3)OCO4)nn12,57,2,3,x,37,42
CCN(CC)c1ccc(/C=C(\C#N)c2ccccn2)cc1,-70,x,x,4,x,x
CC(C(=O)Nc1cccnc1)c1ccc([N+](=O)[O-])cc1 (stereo not drawn),5,-2,2,2,x,x
COc1ccc(CNc2ncnc3cc(Cl)ccc23)cc1,21,0,5,6,x,x
C(=NN1CCCCCC1)c1ccc2ccccc2n1,95*,-2,-4,x,86*,68
Cc1ccc(-n2nnnc2SCC(=O)Nc2ccc3c(c2)OCCO3)cc1C,-9,0,7,-1,x,x
Nc1cc(S(=O)(=O)c2ccc(N3CCCCC3)c(N)c2)ccc1N1CCCCC1,94*,-4,1,x,95*,84*
CCn1c(=O)c(C(=O)Nc2nc3ccccc3[nH]2)c(O)c2ccccc21,57,0,-8,2,14,44
COc1ccc(C(=O)Nc2ccc3c(c2)C(=O)c2ccccc2C3=O)cc1OC,-6,-1,-27,0,x,x
O=C(NCc1ccccn1)c1ccc(Cn2c(=S)[nH]c3ccccc3c2=O)cc1,-6,-3,0,8,x,x
SMILES,NR2E3 ag-1,PG9 Ab binder,Rev-erbA mod,NR2E3 ag-2,NR2E3 ag conf,VP16 counter
COc1ccccc1N1N=C(c2ccc([N+](=O)[O-])cc2)CC1c1ccccc1 (stereo not drawn),15,-1,15,-1,x,x
CCCOc1ccc(C2C(C(=O)c3ccco3)=C(O)C(=O)N2CCCn2ccnc2)cc1OC (stereo not drawn),-12,-1,0,x,x,x
O=S(=O)(c1ccc2c(c1)C(O)c1ccccc1CC2)C(F)(F)F (stereo not drawn),56,-1,4,0,57,53
COc1cccc(CNc2ncnc3cc(Cl)ccc23)c1,54,0,7,x,84*,68
COc1ccc(/C=C2\SC(=O)N(CCCC(=O)Nc3ccc(C(=O)O)cc3)C2=O)cc1,88*,-1,-1,x,85*,92*
O=C(COC(=O)c1n[nH]c2ccccc12)NC(=O)NC1CCCC1,0,-1,3,2,x,x
COC(=O)[C@H](C(C)C)N1Cc2nnn(Cc3ccc(C)cc3)c2-c2cc(F)ccc2S1(=O)=O,x,x,0,x,x,x
Brc1ccccc1OCCCCn1cnc2ccccc21,29,2,8,-3,x,x
CC1=NN(C(N)=S)C(=O)C1N=Nc1c(C)cc(C)cc1C (stereo not drawn),73*,-1,-5,-1,-21,-61
O=C(NCc1cccnc1)/C(=C\c1ccc(-c2cccc(Cl)c2)o1)S(=O)(=O)c1ccccc1,91*,0,1,2,63,-24
C=C1C(=O)OC2C=C(CO)C3OC3C3OC3(C)CC(OC(=O)/C(=C/C)COC(C)=O)C12 (stereo not drawn),86*,0,0,x,30,21
O=[N+]([O-])c1ccc(O)c2ncccc12,103*,-3,14,-3,81*,41
O=C(CSc1nnnn1C1CC2CCC1C2)Nc1ccnc2ccccc12 (stereo not drawn),98*,-3,2,1,94*,93*
OC(c1ccc(Cl)c(F)c1)c1ncc(-c2ccc(F)cc2)[nH]1 (stereo not drawn),80*,-1,2,x,78*,63
Cc1ccc(OCC(=O)Nc2ccc3c(c2)OCCO3)cc1C,50,0,3,0,24,13
O=C(c1ccc(F)cc1)C1CCN(c2ncnc3sccc23)CC1,x,x,5,x,x,x
CCOC(=O)Cn1c(=NC(=O)C(C)C)sc2c(C)cc(C)cc21,-13,-1,0,3,x,x
N#Cc1cc2c(nc1SCC(=O)Nc1sc3c(c1C#N)CCC3)CCCC2,-18,-1,3,1,x,x
O=C(NNC(=O)c1cccc(S(=O)(=O)N2CCc3ccccc32)c1)c1ccccc1,53,0,-1,x,80*,71*
Nc1ccn(C2CCCO2)c(=O)n1 (stereo not drawn),-6,0,8,x,x,x
Clc1cccc(Cl)c1CON/C=N/c1ncnc2sccc12,60,-1,2,-4,48,55
COC(=O)[C@]12C[C@H](CC(=O)N3CCN(C(=O)c4ccco4)CC3)C(=O)N(CCc3ccc(OC)c(OC)c3)C1=C[C@H](COCc1ccccc1)O[C@@H]2C,x,x,2,x,x,x
COc1ccc(S[C@]2(C(=O)N3CCN(c4ncccn4)CC3)CC(=O)N(C(=O)/C=C/c3ccccc3)[C@@H]2c2ccc(OC)cc2)cc1,x,x,-3,x,x,x
COc1ccc(N2CCN(S(=O)(=O)c3ccc4c(c3)NC(=O)C(C)S4)CC2)cc1 (stereo not drawn),64,0,-2,1,38,29
